In ChEMBL document CHEMBL2157987, “Benzimidazole bearing oxadiazole and triazolo-thiadiazoles nucleus: design and synthesis as anticancer agents” (2012):

Legend:
UO-31 = test: Cytotoxicity against human UO31 cells assessed as cell growth at 10 uM after 48 hrs by SRB assay; type: functional; settings: UO-31, 48 h, read-out: Activity
Outline: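 This was a single-concentration screen on UO-31 in RPMI 1640 with 5% FBS. Compound went on 24 h after plating, with 48 h exposure at 37 °C. End point was sulforhodamine B protein staining read at 515 nm. Results are percent growth of treated cells relative to untreated controls and time-zero plates.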

K562 = test: Cytotoxicity against human K562 cells assessed as cell growth at 10 uM after 48 hrs by SRB assay; type: functional; settings: K562, 48 h, read-out: Activity
Outline: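 NCI single-dose screen at 10 µM. Cells were incubated 48 h and the end point was read by sulforhodamine B protein staining. Results are given as percent growth of treated cells relative to untreated controls. Growth of 32% or less was counted as active.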

Row | SMILES | growth at 10 µM (UO-31) [%] | growth at 10 µM (K562) [%]
1 | O=C(CCc1nnc(-c2cc(O)c(O)c(O)c2)o1)c1nc2ccccc2[nH]1 | 62.2 | 
2 | O=C(CCc1nnc(/C=C/c2ccccc2)o1)c1nc2ccccc2[nH]1 |  | 24.6
3 | O=C(CCc1nnc2sc(-c3cc(O)c(O)c(O)c3)nn12)c1nc2ccccc2[nH]1 |  | 8.3
4 | Nc1cc(Br)c(-c2nn3c(CCC(=O)c4nc5ccccc5[nH]4)nnc3s2)c(Br)c1 |  | 7.05
5 | O=C(CCc1nnc2sc(/C=C/c3ccccc3)nn12)c1nc2ccccc2[nH]1 |  | 2.17
